In ChEMBL document CHEMBL1140339, “Spiro and dispiro-1,2,4-trioxolanes as antimalarial peroxides: charting a workable structure-activity relationship using simple prototypes” (J Med Chem, 2005):
In brackets after ≈: the same amount, converted by molar mass.

Columns and labels:
Mus musculus [1] = assay: Antimalarial activity (10 mg/kg, subcutaneously) given 1 day post infection of mice (Mus musculus) with Plasmodium berghei is its ability to reduce parasitemia on day 3 post infection; assay type: functional
How it was run: (§1)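 P. berghei-infected MORO mice, groups of three, treated 1 day postinfection with a single dose (100 or 10 mg/kg, po or sc) dissolved or suspended in 3% ethanol/7% Tween-80. Activity is percent reduction in parasitemia on day 3 postinfection versus untreated controls. Survival time is compared with an untreated control group. Individual measurements generally differed by less than 10%.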

Mus musculus [2] = assay: Survival of mice to 30-day postinfection with Plasmodium berghei upon 10 mg/kg peroral dose was determined; assay type: functional; settings: route oral; how it was run: as §1
Mus musculus [3] = assay: Survival of mice to 30-day postinfection with Plasmodium berghei upon 100 mg/kg upon subcutaneous dose was determined; assay type: functional; how it was run: as §1
Mus musculus [4] = assay: Antimalarial activity (10 mg/kg, peroral) given 1 day post infection of mice (Mus musculus) with Plasmodium berghei is its ability to reduce parasitaemia on day 3 post infection; assay type: functional; how it was run: as §1
Mus musculus [5] = assay: Survival of mice to 30-day postinfection with Plasmodium berghei upon 10 mg/kg upon subcutaneous dose was determined; assay type: functional; how it was run: as §1
Plasmodium falciparum [6] = assay: In vitro inhibition of chloroquine-resistant Plasmodium falciparum K1; assay type: functional, organism-based
Plasmodium falciparum [7] = assay: In vitro inhibition of chloroquine-sensitive Plasmodium falciparum NF54; assay type: functional, organism-based
Mus musculus [8] = assay: Antimalarial activity (100 mg/kg, peroral) given 1 day post infection of mice (Mus musculus) with Plasmodium berghei is its ability to reduce parasitaemia on day 3 post infection; assay type: functional; how it was run: as §1
Mus musculus [9] = assay: Antimalarial activity (100 mg/kg, subcutaneously) given 1 day post infection of mice (Mus musculus) with Plasmodium berghei is its ability to reduce parasitemia on day 3 post infection; assay type: functional; how it was run: as §1
Mus musculus [10] = assay: Survival of mice to 30-day postinfection with Plasmodium berghei upon 100 mg/kg peroral dose was determined; assay type: functional; settings: route oral; how it was run: as §1
Mus musculus [11] = assay: Survival of mice to 30-day postinfection with Plasmodium berghei upon 10 mg/kg upon peroral dose was determined; assay type: functional; settings: route oral; how it was run: as §1
Mus musculus [12] = assay: Effective dose required to reduce the parasitemia in mice when compound administered with Tween-80 after 3 day postinfection; assay type: functional
Mus musculus [13] = assay: Effective dose required to reduce the parasitemia in mice when compound administered with SSV after 3 day postinfection; assay type: functional
Mus musculus [14] = species: Mus musculus; assay: Effective dose required to reduce the parasitemia in mice by suppressive test after 4 day postinfection; assay type: functional
How it was run: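 Peters 4-day suppressive test in P. berghei-infected mice with multiple daily oral doses. ED50/ED90 are given in (mg/kg)/day.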

[15] = Oral bioavailability (dose 50 mg/kg); settings: rat, in vivo
[16] = Plasma clearance after intravenous administration of 10 mg/kg; settings: rat
[17] = Volume distribution after intravenous administration of 10 mg/kg; settings: rat, in vivo
[18] = Plasma half life period after intravenous administration ( 10 mg/kg ); settings: rat

SMILES | Reduction (Mus musculus [1]) | Survival (Mus musculus [2]) | Survival (Mus musculus [3]) | Reduction (Mus musculus [4]) | Survival (Mus musculus [5]) | IC50 (Plasmodium falciparum [6]) | IC50 (Plasmodium falciparum [7]) | also measured
C1CCCCCC2(CCCCC1)OOC1(O2)C2CC3CC(C2)CC1C3 (configuration not stated) | 90% | 7.4 days | 7 days |  |  |  |  | 
O=S1(=O)CCC2(CC1)OOC1(O2)C2CC3CC(C2)CC1C3 (configuration not stated) | 97% | 7 days |  | 77% | 7.3 days |  |  | 
CC(C)(C)C1CCC2(CC1)OOC1(O2)C2CC3CC(C2)CC1C3 (configuration not stated) | 0% | 5 days |  | 0% | 5.3 days | 0.063 µg/mL (≈ 0.197 µM) | 0.084 µg/mL (≈ 0.262 µM) | 
OC1CCC2(CC1)OOC1(O2)C2CC3CC(C2)CC1C3 (configuration not stated) | 91% | 6.7 days |  | 79% | 8.7 days |  |  | 
c1ccc(C2(c3ccccc3)CCC3(CC2)OOC2(O3)C3CC4CC(C3)CC2C4)cc1 (configuration not stated) | 0% | 5.3 days |  | 0% | 5.7 days | 0.042 µg/mL (≈ 0.101 µM) | 0.06 µg/mL (≈ 0.144 µM) | 
C1CCC2(CC1)OCC1(O2)C2CC3CC(C2)CC1C3 (configuration not stated) |  |  | 5.6 days |  |  | > 1 µg/mL | > 1 µg/mL | Reduction (Mus musculus [8]): 0%; Reduction (Mus musculus [9]): 0%; Survival (Mus musculus [10]): 5.8 days
CC1(C)CCC2(CC1)OOC1(O2)C2CC3CC(C2)CC1C3 (configuration not stated) |  | 6.7 days |  | 80% | 11.7 days | 0.0023 µg/mL (≈ 0.00787 µM) | 0.0035 µg/mL (≈ 0.012 µM) | 
c1ccc(C2(c3ccccc3)OOC3(O2)C2CC4CC(C2)CC3C4)cc1 (configuration not stated) | 92% | 6 days |  | 68% | 7 days | 0.0023 µg/mL (≈ 0.0066 µM) | 0.0026 µg/mL (≈ 0.00746 µM) | 
CC(C)(C)C1CCC2(CC1)OOC1(CCC(c3ccccc3)CC1)O2 (configuration not stated) |  | 0 days |  |  |  | 0.077 µg/mL (≈ 0.224 µM) | 0.062 µg/mL (≈ 0.18 µM) | 
c1ccc(C2CCC3(CC2)OOC2(O3)C3CCCC2CCC3)cc1 (configuration not stated) | 0% | 5 days |  | 0% | 5 days | > 0.1 µg/mL | > 0.1 µg/mL | 
C1CCC2(CC1)OOC1(O2)C2CC3CC(C2)CC1C3 (configuration not stated) | >99.99% |  | 28 days | 94% |  |  |  | Reduction (Mus musculus [8]): >99.99%; Reduction (Mus musculus [9]): >99.99%; Survival (Mus musculus [10]): 14.3 days; Survival (Mus musculus [11]): 7.2 days
CO[C@H]1O[C@@H]2O[C@@]3(C)CC[C@H]4[C@H](C)CC[C@@H]([C@H]1C)[C@@]24OO3 | 99.78% |  | 14.7 days | 98% |  |  |  | Reduction (Mus musculus [8]): 99.95%; Reduction (Mus musculus [9]): >99.99%; ED50 (Mus musculus [12]): 2 (mg/kg)/day; ED90 (Mus musculus [12]): 4.3 (mg/kg)/day; ED50 (Mus musculus [13]): 2.7 (mg/kg)/day; ED90 (Mus musculus [13]): 6.2 (mg/kg)/day; ED50 (Mus musculus [14]): 3.1 (mg/kg)/day; Survival (Mus musculus [10]): 14.7 days; bioavailability [15]: 1.4%; clearance [16]: 114 mL/min/kg; Vd [17]: 8 L/kg; half-life [18]: 52 min
C[C@@H]1CC[C@H]2[C@@H](C)C(=O)O[C@@H]3O[C@@]4(C)CC[C@@H]1[C@]32OO4 [ARTEMISININ] |  |  | 14 days |  |  | 0.0016 µg/mL (≈ 0.00567 µM) |  | Reduction (Mus musculus [8]): 98%; Reduction (Mus musculus [9]): >99.99%
C[C@H]1[C@H](OC(=O)CCC(=O)O)O[C@@H]2O[C@@]3(C)CC[C@H]4[C@H](C)CC[C@@H]1[C@@]24OO3 [ARTESUNATE] | 65% | 6.8 days |  | 65% | 6.8 days |  |  | ED50 (Mus musculus [12]): 5 (mg/kg)/day; ED90 (Mus musculus [12]): 13 (mg/kg)/day; ED50 (Mus musculus [13]): 5.9 (mg/kg)/day; ED90 (Mus musculus [13]): 21 (mg/kg)/day; ED50 (Mus musculus [14]): 2.4 (mg/kg)/day; ED90 (Mus musculus [14]): 13 (mg/kg)/day
CCN(CC)CCCC(C)Nc1ccnc2cc(Cl)ccc12 (configuration not stated) [CHLOROQUINE] |  |  |  |  |  |  |  | ED50 (Mus musculus [13]): 1.9 (mg/kg)/day; ED90 (Mus musculus [13]): 4.2 (mg/kg)/day
